Results from PMC10906133 (Journal of Enzyme Inhibition and Medicinal Chemistry, 2024).

Assays:
[1] = tested on: DSS-induced acute colitis in mice; assay: DSS-induced acute colitis model in mice; assay type: in vivo, C57BL/6 mice; details: for MPO in colon tissue: day 7, E2 20 mg/kg, sulfasalazine 200 mg/kg, oral
Method in brief: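 Male C57BL/6 mice (16–18 g; n=10 per group) received 5% (wt/vol) DSS in drinking water on days 1–7. Test compound (10 or 20 mg/kg) or sulfasalazine 200 mg/kg was given by gavage in 0.5% CMC-Na on days 1–7; control groups received vehicle. Weight, stool and DAI were scored daily. On day 8: serum ELISA (TNF-α, IL-1β, IL-6), colon length, histology, and colon MPO. Values are mean ± SEM.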

[2] = tested on: p-p38, p-ERK and p-JNK (MAPK signalling pathway); assay: Western blot of MAPKs signalling pathway in LPS-treated RAW264.7 cells; assay type: cell-based; details: RAW264.7, 2, 1, 0.5 µM 1 h, then LPS 500 ng/mL 30 min
[3] = tested on: iNOS, COX2, IL-6 and TNF-α protein expression; assay: Western blot of inflammatory protein expression in LPS-treated RAW264.7 cells; assay type: cell-based; details: RAW264.7, 2, 1, 0.5 µM 1 h, then LPS 500 ng/mL 24 h
Method in brief: (§1)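 RAW264.7 cells (2 × 10^6/well) were cultured overnight, pretreated 1 h with test compound at 2, 1 or 0.5 µM, then stimulated with LPS 0.5 µg/mL. Lysis was in RIPA, followed by SDS-PAGE and PVDF transfer. Primary antibodies (1:1000) were applied overnight at 4 °C, then HRP secondary for 1 h, with ECL detection and β-actin reference. Three repeats; densitometry given as mean ± SD.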

[4] = tested on: phosphorylation of IκB and p65 (NF-κB signalling pathway); assay: Western blot of NF-κB signalling pathway in LPS-treated RAW264.7 cells; assay type: cell-based; details: RAW264.7, 2, 1, 0.5 µM 1 h, then LPS 500 ng/mL 30 min
Method in brief: as §1

SMILES	MPO in colon tissue [1]	Expression of p-p38, p-ERK and p-JNK [2]	DSS treatment-induced shortening of colon length ([1]; 5% DSS days 1-7, oral E2 10 and 20 mg/kg)	Histopathological symptoms of colon ([1]; 5% DSS days 1-7, oral E2, vs model group)	Levels of COX-2, p-NF-κB and p-Stat3 expression in colon (Western blot) ([1]; DSS-treated mice, oral E2)	Levels of TNF-α, IL-1β and IL-6 in serum (ELISA) ([1]; DSS-treated mice, oral E2)	mRNA expression levels of TNF-α, IL-1β, IL-6, iNOS, COX-2 and TLR4 in colon tissue ([1]; DSS-treated mice, oral E2, RT-qPCR)	Expression of iNOS, COX2, IL-6 and TNF-α protein [3]	Phosphorylation of IκB and p65 proteins [4]
O=C(O)c1cc(/N=N/c2ccc(S(=O)(=O)Nc3ccccn3)cc2)ccc1O [sulfasalazine, Sulfasalazine, reference compound]	significantly reduced								
C#CCOc1ccc(/C=C/c2cc(OC)cc(OC)c2-c2cnnn2C(=O)NCCC)cc1 [E2]	significantly reduced	inhibits the expression of p-p38, p-ERK, and p-JNK in a dose-dependent manner	significantly attenuated	significantly improved these symptoms	decreased	significantly decreased	alleviated	significantly inhibited	inhibited
